In experiment [1] the target is T1, Estrogen receptor (Homo sapiens) (UniProt P03372).
T1 sequence (whole entry): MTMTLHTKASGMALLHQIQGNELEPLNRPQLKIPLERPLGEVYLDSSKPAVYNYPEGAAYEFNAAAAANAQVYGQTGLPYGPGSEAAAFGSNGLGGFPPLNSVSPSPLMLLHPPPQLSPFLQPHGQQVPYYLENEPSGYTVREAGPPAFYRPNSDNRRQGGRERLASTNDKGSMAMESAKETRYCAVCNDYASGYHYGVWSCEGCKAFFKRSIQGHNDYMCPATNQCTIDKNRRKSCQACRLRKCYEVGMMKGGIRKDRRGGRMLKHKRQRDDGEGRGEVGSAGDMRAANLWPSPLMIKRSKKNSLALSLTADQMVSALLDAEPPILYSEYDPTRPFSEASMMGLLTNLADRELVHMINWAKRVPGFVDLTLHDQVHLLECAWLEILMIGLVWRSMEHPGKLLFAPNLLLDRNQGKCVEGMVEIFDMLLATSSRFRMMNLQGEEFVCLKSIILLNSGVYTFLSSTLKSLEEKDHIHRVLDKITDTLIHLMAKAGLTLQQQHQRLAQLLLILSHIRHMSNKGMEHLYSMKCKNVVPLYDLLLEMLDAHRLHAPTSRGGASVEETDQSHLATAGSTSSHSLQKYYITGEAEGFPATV
As to the kind of experiment: Displacement of [3H]estradiol from human recombinant ERalpha assessed as relative binding affinity after 1 hr by liquid scintillation counting relative to estradiol. The method in brief: (§1)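 Recombinant human ERα or ERβ (0.25 pmol) incubated with [3H]-E2 (10 nM) plus test compound, 1 h at room temperature; compound in DMSO (5% final). Nonspecific binding defined with diethylstilbestrol (10 µM). Receptor–ligand complexes captured on hydroxyapatite, washed, resuspended in ethanol, counted by liquid scintillation.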
For orientation: In a radioligand displacement assay an active substance lowers the binding of a labelled ligand.

Experiment [2] has as its target Estrogen receptor beta (Homo sapiens) (UniProt Q92731). In words: Displacement of [3H]estradiol from human recombinant ERbeta assessed as relative binding affinity after 1 hr by liquid scintillation counting relative to estradiol. An outline of the steps:
as §1

In experiment [3] the target is T2, 17-beta-hydroxysteroid dehydrogenase type 2 (Homo sapiens) (UniProt P37059).
T2 sequence (whole entry): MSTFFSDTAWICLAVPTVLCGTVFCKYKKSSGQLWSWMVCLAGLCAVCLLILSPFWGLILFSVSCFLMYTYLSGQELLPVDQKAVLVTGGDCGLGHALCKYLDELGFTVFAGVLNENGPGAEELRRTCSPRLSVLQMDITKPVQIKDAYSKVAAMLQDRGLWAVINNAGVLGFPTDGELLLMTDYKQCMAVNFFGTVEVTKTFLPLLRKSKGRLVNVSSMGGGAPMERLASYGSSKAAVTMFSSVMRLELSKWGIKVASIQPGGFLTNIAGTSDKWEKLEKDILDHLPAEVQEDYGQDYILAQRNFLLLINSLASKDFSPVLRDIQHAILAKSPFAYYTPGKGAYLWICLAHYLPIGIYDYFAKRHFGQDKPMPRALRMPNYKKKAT
As to the kind of experiment: Inhibition of human placental 17beta-HSD2 assessed as formation of [2,4,6,7-3H]-estrone using [2,4,6,7-3H]-estradiol as substrate at 1 uM after 20 mins by radio flow detector-based HPLC analysis in presence of NAD+ as cofactor.

The target of experiment [4] is T2, 17-beta-hydroxysteroid dehydrogenase type 2 (Homo sapiens). In words: Inhibition of 17beta-HSD2. Conditions: concentration not given here. The method in brief:
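Human placental microsomal fraction (150,000 g) with NAD+ 1500 µM, 37 °C, in 50 mM phosphate buffer containing 20% glycerol and 1 mM EDTA; DMSO 1% final. Started with unlabelled plus [3H]-E2 (500 nM final), run 20 min, stopped with HgCl2, ether-extracted. E1/E2 separated by HPLC with radioflow detection; % conversion = E1/(E1+E2)×100. At least three independent experiments.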

Experiment [5] is filed under the species Homo sapiens. In words: Selectivity ratio of IC50 for human placental 17beta-HSD1 to IC50 for human placental 17beta-HSD2.
The target in experiment [6] is T3, 17-beta-hydroxysteroid dehydrogenase type 1 (Homo sapiens) (UniProt P14061).
T3 sequence (whole entry): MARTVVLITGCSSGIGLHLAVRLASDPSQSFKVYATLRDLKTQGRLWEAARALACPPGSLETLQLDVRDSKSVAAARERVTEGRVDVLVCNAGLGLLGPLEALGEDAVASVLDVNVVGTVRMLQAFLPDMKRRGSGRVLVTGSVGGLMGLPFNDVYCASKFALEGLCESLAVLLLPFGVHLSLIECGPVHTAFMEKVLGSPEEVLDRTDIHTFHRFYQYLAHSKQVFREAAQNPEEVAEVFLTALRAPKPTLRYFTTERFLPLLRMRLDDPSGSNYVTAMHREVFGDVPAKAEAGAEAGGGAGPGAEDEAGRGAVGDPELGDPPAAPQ
As to the kind of experiment: Inhibition of human placental 17beta-HSD1 using [2,4,6,7-3H]-estrone as substrate at 1 uM after 10 mins by radio flow detector-based HPLC analysis in presence of NADH as cofactor. An outline of the steps:
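Placental enzyme from the cytosolic fraction after ammonium sulfate precipitation. Incubated with NADH 500 µM, test compound and unlabelled plus [3H]-E1 (500 nM final), 10 min at 37 °C. Stopped, extracted, and steroids separated by HPLC with radioflow detection, as for the type 2 assay.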

Experiment [7] concerns the target T4, 17-beta-hydroxysteroid dehydrogenase type 2 (Homo sapiens, UniProt P37059).
T4 sequence (P37059 whole entry): T2 sequence (whole entry)
As to the kind of experiment: Inhibition of human placental 17beta-HSD2 assessed as formation of [2,4,6,7-3H]-estrone using [2,4,6,7-3H]-estradiol as substrate after 20 mins by radio flow detector-based HPLC analysis in presence of NAD+ as cofactor.

Experiment [8] concerns the target T5, 17-beta-hydroxysteroid dehydrogenase type 1 (Homo sapiens, UniProt P14061).
T5 sequence (P14061 whole entry): T3 sequence (whole entry)
In words: Inhibition of human placental 17beta-HSD1 using [2,4,6,7-3H]-estrone as substrate after 10 mins by radio flow detector-based HPLC analysis in presence of NADH as cofactor. The method in brief: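 Enzyme was the ammonium sulfate–precipitated cytosolic fraction of fresh homogenised human placenta. It was incubated at 37 °C for 10 min with NADH (500 µM), inhibitor, and unlabelled plus [3H]-E1 (final 500 nM, 0.15 µCi). Reaction stopped with HgCl2, then ether extraction. E1/E2 were separated by HPLC with radioflow detection.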

Structures are written as SMILES. Calls of active or inactive are those of the source. No cut-off for these calls is given here. Some results are limits rather than exact numbers.

As a reminder, the inhibition is how much of the control response was suppressed. Usually IC50 stands for the midpoint of a concentration-inhibition curve.

Sequence of Estrogen receptor beta (Homo sapiens) (Q92731 whole entry): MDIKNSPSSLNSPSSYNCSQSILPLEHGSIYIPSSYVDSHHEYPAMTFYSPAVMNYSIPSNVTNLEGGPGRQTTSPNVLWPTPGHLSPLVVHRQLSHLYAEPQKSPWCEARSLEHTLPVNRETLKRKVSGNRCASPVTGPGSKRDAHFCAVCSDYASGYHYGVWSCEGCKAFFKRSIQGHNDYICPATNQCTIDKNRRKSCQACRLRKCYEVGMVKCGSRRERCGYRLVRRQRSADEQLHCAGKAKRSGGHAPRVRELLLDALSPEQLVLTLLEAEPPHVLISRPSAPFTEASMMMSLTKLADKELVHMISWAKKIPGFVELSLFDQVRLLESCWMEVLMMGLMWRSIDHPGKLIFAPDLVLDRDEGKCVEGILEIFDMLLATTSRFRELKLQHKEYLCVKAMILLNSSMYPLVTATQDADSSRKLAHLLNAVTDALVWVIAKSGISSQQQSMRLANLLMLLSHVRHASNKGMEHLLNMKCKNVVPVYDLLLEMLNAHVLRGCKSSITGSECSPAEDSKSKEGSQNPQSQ

With `CN(Cc1cccc(O)c1)C(=O)c1cccc(-c2ccc(O)cc2)c1`, the RBA in experiment [1] and in experiment [2] was under 0.1% each time.
Consider `C[C@]12CC[C@@H]3c4ccc(O)cc4CC[C@H]3[C@@H]1CC[C@@]21CCCC(=O)O1`, for which the inhibition turned out to be 65% in experiment [3] and 62% in experiment [4]. The RBA in experiment [1] and in experiment [2] was under 0.1% in each case.
As for `COc1ccc(-c2ccc(C(=O)N(C)Cc3cccc(O)c3)s2)cc1`, the Ratio IC50 in experiment [5] is over 250. The RBA in experiment [1] and in experiment [2] was under 0.1% in each case.
Regarding `CN(Cc1cccc(O)c1)C(=O)c1ccc(-c2cccc(F)c2)s1`, in experiment [5], the Ratio IC50 was determined as 10. Further, the RBA in experiment [1] and in experiment [2] was under 0.1% in each case.
With `CN(Cc1cccc(O)c1)C(=O)c1ccc(-c2ccc(C#N)cc2)s1`, the RBA in experiment [1] and in experiment [2] was under 0.1% throughout.
As to `COc1ccccc1-c1ccc(C(=O)N(C)Cc2ccccc2)s1`, the RBA in experiment [1] and in experiment [2] was under 0.1% in each case.
In the case of `CN(Cc1ccccc1)C(=O)c1ccc(-c2ccc(O)cc2)s1`, the RBA in experiment [1] and in experiment [2] was under 0.1% throughout.
Consider `CN(C(=O)Cc1cccc(O)c1)c1cccc(-c2ccc(O)cc2)c1`, for which, in experiment [3], the inhibition is 39%. For the same compound, the RBA in experiment [1] and in experiment [2] was under 0.1% throughout. In addition, the inhibition result in experiment [6] is “inactive”.
With `COc1cccc(CN(C)C(=O)c2cccc(-c3cccc(OC)c3)c2)c1`, the RBA in experiment [1] and in experiment [2] was under 0.1% each time.
`CN(Cc1cccc(O)c1)C(=O)c1ccc(-c2ccccc2)s1`: the RBA in experiment [1] and in experiment [2] was under 0.1% each time.
Compound `Cn1nc(-c2cccc(O)c2)nc1-c1ccc(-c2cccc(O)c2)cc1` had an inhibition in experiment [4] of 42%.
With `COc1ccc(-c2ccc(C(=O)N(C)Cc3cccc(OC)c3)s2)cc1`, the RBA in experiment [1] and in experiment [2] was under 0.1% each time.
On to `COc1cccc(CN(C)C(=O)c2ccc(-c3ccc(C#N)cc3)s2)c1`, for which the inhibition entry in experiment [3] and in experiment [6] was “inactive” throughout. Also, the RBA in experiment [1] and in experiment [2] was under 0.1% throughout.
Compound `Cn1nc(-c2cccc(O)c2)nc1-c1ccc(-c2cccc(O)c2)s1` registered an inhibition in experiment [4] of 30%.
Take `COc1cccc(CN(C)C(=O)c2ccc(-c3ccccc3)s2)c1`: the RBA in experiment [1] and in experiment [2] was under 0.1% each time.
On to `COc1cccc(-c2ccc(C(=O)N(C)Cc3cccc(O)c3)s2)c1F`, for which the Ratio IC50 in experiment [5] was determined as 73. Also, the RBA in experiment [1] and in experiment [2] was under 0.1% in each case.
As to `COc1ccc(-c2ccc(C(=O)N(C)Cc3ccccc3)s2)cc1`, the RBA in experiment [1] and in experiment [2] was under 0.1% each time.
Regarding `CN(Cc1cccc(O)c1)C(=O)c1ccc(-c2cccc(O)c2F)s1`, the RBA in experiment [1] and in experiment [2] was under 0.1% in each case.
For `CN(Cc1cccc(O)c1)C(=O)c1cccc(-c2cccc(O)c2)c1`, the Ratio IC50 in experiment [5] was found to be 8. Also, the RBA in experiment [1] and in experiment [2] was under 0.1% each time.
Regarding `CN(Cc1cccc(O)c1)C(=O)c1ccc(-c2cccc(N(C)C)c2)s1`, the Ratio IC50 in experiment [5] was 75. Also, the RBA in experiment [1] and in experiment [2] was under 0.1% throughout.
As to `CN(Cc1ccccc1)C(=O)c1ccc(-c2ccccc2O)s1`, the RBA in experiment [1] and in experiment [2] was under 0.1% each time.
For the compound `COc1cccc(CN(C)C(=O)c2ccc(-c3cccc(OC)c3)cc2)c1`, the RBA in experiment [1] and in experiment [2] was under 0.1% in each case.
`COc1ccc(-c2cccc(C(=O)N(C)Cc3cccc(OC)c3)c2)cc1`: in experiment [3], the inhibition was 11%. In addition, the RBA in experiment [1] and in experiment [2] was under 0.1% each time. For the same compound, the inhibition entry in experiment [6] is “inactive”.
For `COc1cccc(CN(C)C(=O)c2ccc(-c3cccc(C)c3)cc2)c1`, in experiment [5], the Ratio IC50 is over 375. Moreover, the RBA in experiment [1] and in experiment [2] was under 0.1% throughout.
Turning to `COc1cccc(CN(C)C(=O)c2ccc(-c3ccccc3OC)s2)c1`, the inhibition in experiment [3] worked out at 49%. In addition, the RBA in experiment [1] and in experiment [2] was under 0.1% each time. Also, the inhibition entry in experiment [6] was “inactive”.
As for `CN1C(=O)C[C@@H](c2ccccc2)[C@H]1[C@H](O)c1ccc(-c2cccnc2)s1`, the IC50 in experiment [7] came out at 0.05 µM.
As to `Cc1cccc(-c2ccc(C(=O)N(C)Cc3cccc(O)c3)cc2)c1`, the RBA in experiment [1] and in experiment [2] was under 0.1% in each case.
As for `CN(Cc1cccc(O)c1)C(=O)c1ccc(-c2ccccc2O)s1`, in experiment [5], the Ratio IC50 turned out to be 20. Also, the RBA in experiment [1] and in experiment [2] was under 0.1% throughout.
Regarding `COc1cccc(CN(C)C(=O)c2ccc(-c3cccc(OC)c3)s2)c1`, the Ratio IC50 in experiment [5] is over 250. For the same compound, the RBA in experiment [1] and in experiment [2] was under 0.1% in each case.
In the case of `CN(Cc1cccc(O)c1)C(=O)c1ccc(-c2ccc(F)cc2)s1`, the RBA in experiment [1] and in experiment [2] was under 0.1% throughout.
`CN(Cc1ccccc1)C(=O)c1ccc(-c2cccc(O)c2)s1`: the RBA in experiment [1] and in experiment [2] was under 0.1% in each case.
As to `Cc1cccc(-c2ccc(C(=O)N(C)Cc3cccc(O)c3)s2)c1`, in experiment [5], the Ratio IC50 came to 65. The RBA in experiment [1] and in experiment [2] was under 0.1% each time.
Turning to `CN(Cc1cccc(O)c1)C(=O)c1ccc(-c2cccc(O)c2)s1`, in experiment [5], the Ratio IC50 stood at 14. Moreover, the IC50 in experiment [8] is 5.45 µM. In addition, the RBA in experiment [1] and in experiment [2] was under 0.1% each time.
On to `CN(Cc1cccc(O)c1)C(=O)c1ccc(-c2cccc(O)c2)cc1`, for which the RBA in experiment [1] and in experiment [2] was under 0.1% each time.
As for `CN(Cc1cccc(O)c1)C(=O)c1ccc(-c2ccc(O)cc2)s1`, in experiment [5], the Ratio IC50 came out at 15. The RBA in experiment [1] and in experiment [2] was under 0.1% each time.
Take `COc1cccc(-c2ccc(C(=O)N(C)Cc3ccccc3)s2)c1`: the RBA in experiment [1] and in experiment [2] was under 0.1% throughout.

The record behind these values is ChEMBL document CHEMBL1914317, “Triazole ring-opening leads to the discovery of potent nonsteroidal 17β-hydroxysteroid dehydrogenase type 2 inhibitors” (Eur J Med Chem, 2011).
